system: not listed separately; assay: Inhibition of Hepatitis C virus genotype 1b BK isolate NS5b polymerase activity using [3H]UTP preincubated for 120 mins measured after 1 hr by scintillation proximity assay; settings: not given
Outline: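 Scintillation proximity assay at 22 °C. Started with [3H]UTP, UTP, 250 nM 5'-biotinylated oligo(rU12) and poly(rA). Stopped at 120 min with tRNA/streptavidin SPA beads/EDTA; 30 min, then CsCl, 1 h, top-count.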

Row | SMILES | IC50
1 | COc1cc2c(=O)c(-c3noc(-c4ccccc4)n3)cn(Cc3ccc(Cl)cc3)c2cc1OC | > 10000 nM
2 | COc1cc2c(=O)c(-c3nc(-c4ccc(Cl)cc4)no3)cn(Cc3ccc(Cl)cc3)c2cc1OC | > 10000 nM
3 | COc1cc2c(=O)c(C3=N[C@@H](C)[C@@H](c4ccccc4)O3)cn(Cc3ccc(Cl)cc3)c2cc1OC | 4300 nM
4 | COc1cc2c(=O)c(-c3noc(Cc4ccccc4)n3)cn(Cc3ccc(Cl)cc3)c2cc1OC | 41 nM
5 | COc1cc2c(=O)c(-c3nc(Cc4ccccc4)no3)cn(Cc3ccc(Cl)cc3)c2cc1OC | 730 nM
6 | COc1cc2c(=O)c(-c3nnc(Cc4ccc(Cl)cc4)o3)cn(Cc3ccc(Cl)cc3)c2cc1OC | 1600 nM
7 | COc1ccc2c(c1)c(=O)c(-c1ncc(Cc3ccccc3)o1)cn2Cc1ccc(Cl)cc1 | 1800 nM
8 | COc1cc2c(=O)c(-c3nnn(Cc4ccccc4)n3)cn(Cc3ccc(Cl)cc3)c2cc1OC | > 10000 nM
9 | COc1cc2c(=O)c(-c3noc(CCc4ccccc4)n3)cn(Cc3ccc(Cl)cc3)c2cc1OC | > 10000 nM
10 | CN1CCN(c2cc3c(cc2F)c(=O)c(-c2nnc(Cc4ccccc4)o2)cn3Cc2ccc(Cl)cc2)CC1 | 115 nM
11 | CN1CCN(c2cc3c(cc2F)c(=O)c(-c2noc(Cc4ccc(F)cc4F)n2)cn3Cc2ccc(Cl)cc2)CC1 | 75 nM
12 | CN1CCN(c2cc3c(cc2F)c(=O)c(-c2nnc(Cc4ccc(F)cc4)o2)cn3Cc2ccc(C(F)(F)F)cc2F)CC1 | 45 nM

Stronger by IC50, values ahead:

Row | IC50 | SMILES
13 | 23 nM | CN1CCN(c2cc3c(cc2F)c(=O)c(-c2noc(Cc4ccccc4)n2)cn3Cc2ccc(Cl)cc2)CC1
14 | 19 nM | CN1CCN(c2cc3c(cc2F)c(=O)c(-c2noc(Cc4ccc(F)cc4)n2)cn3Cc2ccc(Cl)cc2)CC1
15 | 24 nM | CN1CCN(c2cc3c(cc2F)c(=O)c(-c2noc(Cc4ccccc4)n2)cn3Cc2ccc(C(F)(F)F)cc2)CC1
16 | 14 nM | CN1CCN(c2cc3c(cc2F)c(=O)c(-c2noc(Cc4ccccc4)n2)cn3Cc2ccc(C(F)(F)F)cc2F)CC1
17 | 15 nM | CN1CCN(c2cc3c(cc2F)c(=O)c(-c2noc(Cc4ccc(F)cc4)n2)cn3Cc2ccc(C(F)(F)F)cc2F)CC1
18 | 38 nM | CN1CCN(c2cc3c(cc2F)c(=O)c(-c2nnc(Cc4ccccc4)o2)cn3Cc2ccc(C(F)(F)F)cc2F)CC1

system: Hepatitis C virus; assay: Antiviral activity against Hepatitis C virus genotype 1b infected in human HuH7 cells assessed as inhibition of viral replication after 48 hrs by quantitative RT-PCR; format: functional, organism-based, Hepacivirus hominis; settings: Huh-7, 48 h
Outline: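 Huh7/Clone A replicon cells seeded at 40,000/well without G418 and kept overnight at 37 °C, 5% CO2. DMSO-serially diluted compound added (final DMSO 0.5%), 7 concentrations in triplicate, 48 h at 37 °C. Total RNA extracted; HCV replicon RNA quantified by TaqMan RT-qPCR relative to untreated cells (100%). EC50 from a 4-parameter curve fit.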

Row | SMILES | EC50
19 | COc1cc2c(=O)c(C3=N[C@@H](C)[C@@H](c4ccccc4)O3)cn(Cc3ccc(Cl)cc3)c2cc1OC | 8910 nM
20 | COc1cc2c(=O)c(-c3noc(Cc4ccccc4)n3)cn(Cc3ccc(Cl)cc3)c2cc1OC | 10300 nM
21 | CN1CCN(c2cc3c(cc2F)c(=O)c(-c2nnc(Cc4ccccc4)o2)cn3Cc2ccc(Cl)cc2)CC1 | 4400 nM
22 | CN1CCN(c2cc3c(cc2F)c(=O)c(-c2noc(Cc4ccc(F)cc4F)n2)cn3Cc2ccc(Cl)cc2)CC1 | 3680 nM
23 | CN1CCN(c2cc3c(cc2F)c(=O)c(-c2nnc(Cc4ccc(F)cc4)o2)cn3Cc2ccc(C(F)(F)F)cc2F)CC1 | 730 nM

The remaining lines, values ahead:

Row | EC50 | SMILES
24 | 840 nM | CN1CCN(c2cc3c(cc2F)c(=O)c(-c2noc(Cc4ccccc4)n2)cn3Cc2ccc(Cl)cc2)CC1
25 | 1430 nM | CN1CCN(c2cc3c(cc2F)c(=O)c(-c2noc(Cc4ccc(F)cc4)n2)cn3Cc2ccc(Cl)cc2)CC1
26 | 360 nM | CN1CCN(c2cc3c(cc2F)c(=O)c(-c2noc(Cc4ccccc4)n2)cn3Cc2ccc(C(F)(F)F)cc2)CC1
27 | 250 nM | CN1CCN(c2cc3c(cc2F)c(=O)c(-c2noc(Cc4ccccc4)n2)cn3Cc2ccc(C(F)(F)F)cc2F)CC1
28 | 230 nM | CN1CCN(c2cc3c(cc2F)c(=O)c(-c2noc(Cc4ccc(F)cc4)n2)cn3Cc2ccc(C(F)(F)F)cc2F)CC1
29 | 610 nM | CN1CCN(c2cc3c(cc2F)c(=O)c(-c2nnc(Cc4ccccc4)o2)cn3Cc2ccc(C(F)(F)F)cc2F)CC1

system: not listed separately; assay: Cytotoxicity against human HuH7 cells assessed as cellular GAPDH level after 48 hrs by quantitative RT-PCR; format: cell-based, Huh-7; settings: read-out: GI50

Row | SMILES | CC50 at 48 h
30 | CN1CCN(c2cc3c(cc2F)c(=O)c(-c2noc(Cc4ccccc4)n2)cn3Cc2ccc(Cl)cc2)CC1 | 7300 nM
31 | CN1CCN(c2cc3c(cc2F)c(=O)c(-c2nnc(Cc4ccccc4)o2)cn3Cc2ccc(Cl)cc2)CC1 | 9800 nM
32 | CN1CCN(c2cc3c(cc2F)c(=O)c(-c2noc(Cc4ccc(F)cc4)n2)cn3Cc2ccc(Cl)cc2)CC1 | 6400 nM
33 | CN1CCN(c2cc3c(cc2F)c(=O)c(-c2noc(Cc4ccc(F)cc4F)n2)cn3Cc2ccc(Cl)cc2)CC1 | 4700 nM
34 | CN1CCN(c2cc3c(cc2F)c(=O)c(-c2noc(Cc4ccccc4)n2)cn3Cc2ccc(C(F)(F)F)cc2)CC1 | 15000 nM
35 | CN1CCN(c2cc3c(cc2F)c(=O)c(-c2noc(Cc4ccccc4)n2)cn3Cc2ccc(C(F)(F)F)cc2F)CC1 | 7000 nM
36 | CN1CCN(c2cc3c(cc2F)c(=O)c(-c2noc(Cc4ccc(F)cc4)n2)cn3Cc2ccc(C(F)(F)F)cc2F)CC1 | 6000 nM
37 | CN1CCN(c2cc3c(cc2F)c(=O)c(-c2nnc(Cc4ccccc4)o2)cn3Cc2ccc(C(F)(F)F)cc2F)CC1 | 4600 nM
38 | CN1CCN(c2cc3c(cc2F)c(=O)c(-c2nnc(Cc4ccc(F)cc4)o2)cn3Cc2ccc(C(F)(F)F)cc2F)CC1 | 5700 nM

Source: ChEMBL document CHEMBL1933010, “3-heterocyclyl quinolone inhibitors of the HCV NS5B polymerase” (Bioorg Med Chem Lett, 2012)
